Measured values published in ChEMBL document CHEMBL2311439, “New bis-thiazolium analogues as potential antimalarial agents: design, synthesis, and biological evaluation” (J Med Chem, 2013).

Columns and labels:
Plasmodium falciparum = test: Antiplasmodial activity against Plasmodium falciparum Nigeria infected in human erythrocytes assessed as incorporation of [3H]hypoxanthine after 48 hrs; format: functional, organism-based
In short: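 Nigerian-strain P. falciparum-infected erythrocytes at 1.5% final hematocrit and 0.6% parasitemia, grown in Hepes-buffered RPMI 1640 with 10% AB human serum. Drugs dissolved in DMSO, final DMSO ≤0.25%. Modified Desjardins test: [³H]hypoxanthine incorporation measured after 48 h drug contact. IC₅₀ is the concentration giving 50% growth inhibition. Two independent experiments.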

[1] = test system: Plasmodium vinckei petteri; test: Antimalarial activity against Plasmodium vinckei petteri 279BY infected in Swiss mouse administered as ip qd for 4 days measured on day 5; format: functional
In short: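 Female Swiss mice infected intravenously with 10⁷ P. vinckei petteri 279BY parasites (parasitemia 0.5−1% on day 1). Compounds in DMSO, 0.9% NaCl or intralipid/DMSO (90/10) given ip once daily on days 1−4 postinfection. Parasitemia read on day 5. ED₅₀ is the dose giving 50% parasitemia inhibition, determined only when parasitemia fell by at least 85%. Three mice per dose.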

[2] = Oral bioavailability in Sprague-Dawley rat at 12 mg/kg; format: ADME, organism-based; details: in vivo
Mus musculus = test: Toxicity in ip dosed Swiss mouse administered for 4 days measured on day 5; format: organism-based; details: in vivo, 96 h
Jurkat = test: Cytotoxicity against human Jurkat cells after 24 hrs by [3H]thymidine incorporation assay; format: cell-based
In short: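 Human Jurkat lymphoblasts exposed to compounds for 24 h, then [³H]thymidine added to gauge viability. Values are means of two independent experiments run in duplicate, differing by less than 40%.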

[3] = Therapeutic index, ratio of ED50 for human Jurkat cells to IC50 for Plasmodium falciparum Nigeria infected in human erythrocytes; format: cell-based

SMILES | IC50 (Plasmodium falciparum) | ED50 [1] | further results
Cc1c(CCOCCCCCCOCCc2sc[n+](C)c2C)sc[n+]1C | 120 nM |  | 
C/C(=C1\CCOC(=O)S1)N(C=O)CCCCCCCCCCCCN(C=O)/C(C)=C1\CCOC(=O)S1 |  |  | bioavailability [2]: 15%
Cc1c(CCO)sc[n+]1CCOc1ccc(Cc2ccc(OCC[n+]3csc(CCO)c3C)cc2)cc1.[Cl-].[Cl-] | 22 nM | > 1 mg/kg | 
COCCc1sc[n+](CCOc2ccc(Cc3ccc(OCC[n+]4csc(CCOC)c4C)cc3)cc2)c1C.[Cl-].[Cl-] | 22.5 nM | > 1 mg/kg | 
COCCc1sc[n+](CCOc2ccc(C(=O)c3ccc(OCC[n+]4csc(CCOC)c4C)cc3)cc2)c1C.[Cl-].[Cl-] | 80 nM | > 2 mg/kg | Activity (Mus musculus): Non-toxic
COCCc1sc[n+](Cc2ccc(OCCCCCOc3ccc(C[n+]4csc(CCOC)c4C)cc3)cc2)c1C.[Cl-].[Cl-] | 313 nM | > 0.4 mg/kg | 
Cc1c(CCO)sc[n+]1CCCc1ccc(CCC[n+]2csc(CCO)c2C)cc1.[Cl-].[Cl-] | 77.5 nM | > 0.5 mg/kg | 
COCCc1sc[n+](CCCc2ccc(CCC[n+]3csc(CCOC)c3C)cc2)c1C.[Cl-].[Cl-] | 36.5 nM | > 1 mg/kg | 
Cc1c(CCO)sc[n+]1CC#Cc1ccc(C#CC[n+]2csc(CCO)c2C)cc1 | 1250 nM |  | 
COCCc1sc[n+](CC#Cc2ccc(C#CC[n+]3csc(CCOC)c3C)cc2)c1C | 420 nM |  | 
Cc1c(CCO)sc[n+]1CCC#Cc1ccc(C#CCC[n+]2csc(CCO)c2C)cc1 | 173 nM |  | 
Cc1c(CCOCc2cn(CCc3sc[n+](C)c3C)nn2)sc[n+]1C | 10000 nM |  | 
Cc1c(CCOCc2cn(CCc3sc[n+](Cc4ccccc4)c3C)nn2)sc[n+]1Cc1ccccc1 | 640 nM |  | 
COCCc1sc[n+](CCCc2cn(CCc3sc[n+](C)c3C)nn2)c1C | 8200 nM |  | 
COCCc1sc[n+](CCCc2cn(CCc3sc[n+](Cc4ccccc4)c3C)nn2)c1C | 7000 nM |  | 
COCCc1sc[n+](CCCCCn2cc(CCC[n+]3csc(CCOC)c3C)nn2)c1C | 1200 nM |  | 
Cc1c(CCO)sc[n+]1CCCCCCCCCCCC[n+]1csc(CCO)c1C.[Br-].[Br-] [ALBITIAZOLIUM BROMIDE] |  | 0.2 mg/kg | IC50 (Jurkat): 347000 nM; selectivity ratio [3]: 150000

Further compounds by falling IC50 (Plasmodium falciparum), results first:

IC50 (Plasmodium falciparum) | SMILES | ED50 [1] | further results
20.5 nM | Cc1c(CCO)sc[n+]1CCCCc1ccc(CCCC[n+]2csc(CCO)c2C)cc1.[Cl-].[Cl-] | 1.2 mg/kg | 
18.5 nM | COCCc1sc[n+](CCOc2ccc(-c3ccc(OCC[n+]4csc(CCOC)c4C)cc3)cc2)c1C.[Br-].[Br-] | > 0.6 mg/kg | 
16.5 nM | Cc1c(CCO)sc[n+]1CCCCc1ccc(CCCC[n+]2csc(CCO)c2C)s1.[Cl-].[Cl-] | > 0.6 mg/kg | 
15 nM | Cc1c(CCOCCCCCCOCCc2sc[n+](Cc3ccccc3)c2C)sc[n+]1Cc1ccccc1 |  | 
9 nM | COCCc1sc[n+](CCCCc2cccc(CCCC[n+]3csc(CCOC)c3C)c2)c1C.[Cl-].[Cl-] | > 1 mg/kg | 
8.3 nM | COCCc1sc[n+](CCCCc2ccc(CCCC[n+]3csc(CCOC)c3C)cc2)c1C.[Cl-].[Cl-] | 0.13 mg/kg | Activity (Mus musculus): Non-toxic
6.7 nM | Cc1c(CCO)sc[n+]1CCCCc1ccc(CCCC[n+]2csc(CCO)c2C)c2ccccc12.[Cl-].[Cl-] | > 0.6 mg/kg | 
6.3 nM | COCCc1sc[n+](CCCCc2ccc3ccc(CCCC[n+]4csc(CCOC)c4C)cc3c2)c1C.[Cl-].[Cl-] | 0.5 mg/kg | IC50 (Jurkat): 465000 nM; selectivity ratio [3]: 170000
2.7 nM | COCCc1sc[n+](CCCCc2ccc(CCCC[n+]3csc(CCOC)c3C)s2)c1C.[Cl-].[Cl-] | 0.28 mg/kg | IC50 (Jurkat): 63000 nM
2.5 nM | COCCc1sc[n+](CCCCc2ccc(-c3ccc(CCCC[n+]4csc(CCOC)c4C)cc3)cc2)c1C.[Cl-].[Cl-] | 0.7 mg/kg | 
2.1 nM | COCCc1sc[n+](CCCCc2ccc(CCCC[n+]3csc(CCOC)c3C)c3ccccc23)c1C.[Cl-].[Cl-] | > 0.6 mg/kg | 
